Structures are written as SMILES.

The target of test [1] is Misshapen-like kinase 1 (Homo sapiens) (UniProt Q8N4C8). In words: Inhibition of human recombinant MINK at 15 nM in presence of ATP by radiometric assay relative to control.
The target in test [2] is Tyrosine-protein kinase Fgr (Homo sapiens) (UniProt P09769). In words: Inhibition of human recombinant FGR at 15 nM related to control ULK1.
In test [3] the target is Serine/threonine-protein kinase SIK1 (Homo sapiens) (UniProt P57059). Put plainly: Inhibition of human recombinant SIK at 15 nM in presence of ATP by radiometric assay relative to control.
Sequence of Serine/threonine-protein kinase SIK1 (Homo sapiens) (P57059 whole entry): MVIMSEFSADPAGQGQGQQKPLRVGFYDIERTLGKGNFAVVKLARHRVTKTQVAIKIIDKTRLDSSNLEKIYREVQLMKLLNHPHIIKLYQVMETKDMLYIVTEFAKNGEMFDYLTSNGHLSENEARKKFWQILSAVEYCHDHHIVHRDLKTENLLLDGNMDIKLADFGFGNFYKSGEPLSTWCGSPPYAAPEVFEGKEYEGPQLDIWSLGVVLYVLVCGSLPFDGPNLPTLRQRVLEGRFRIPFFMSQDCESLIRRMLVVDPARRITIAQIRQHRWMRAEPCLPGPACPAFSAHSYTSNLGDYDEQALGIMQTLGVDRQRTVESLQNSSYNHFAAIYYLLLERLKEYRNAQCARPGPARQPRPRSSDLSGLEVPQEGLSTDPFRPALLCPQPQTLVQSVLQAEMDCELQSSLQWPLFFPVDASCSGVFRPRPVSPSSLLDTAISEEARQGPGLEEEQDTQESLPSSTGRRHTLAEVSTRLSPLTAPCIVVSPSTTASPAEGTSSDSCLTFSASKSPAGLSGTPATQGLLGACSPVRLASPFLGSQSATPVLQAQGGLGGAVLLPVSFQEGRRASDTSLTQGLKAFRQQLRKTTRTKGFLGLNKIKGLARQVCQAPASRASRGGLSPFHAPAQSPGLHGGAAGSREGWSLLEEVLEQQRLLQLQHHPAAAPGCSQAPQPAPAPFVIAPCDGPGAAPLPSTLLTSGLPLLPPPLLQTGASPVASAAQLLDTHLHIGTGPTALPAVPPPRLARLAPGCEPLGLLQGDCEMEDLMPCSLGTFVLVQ
The target in test [4] is T1, Serine/threonine-protein kinase ULK3 (Homo sapiens) (UniProt Q6PHR2).
T1 sequence (whole entry): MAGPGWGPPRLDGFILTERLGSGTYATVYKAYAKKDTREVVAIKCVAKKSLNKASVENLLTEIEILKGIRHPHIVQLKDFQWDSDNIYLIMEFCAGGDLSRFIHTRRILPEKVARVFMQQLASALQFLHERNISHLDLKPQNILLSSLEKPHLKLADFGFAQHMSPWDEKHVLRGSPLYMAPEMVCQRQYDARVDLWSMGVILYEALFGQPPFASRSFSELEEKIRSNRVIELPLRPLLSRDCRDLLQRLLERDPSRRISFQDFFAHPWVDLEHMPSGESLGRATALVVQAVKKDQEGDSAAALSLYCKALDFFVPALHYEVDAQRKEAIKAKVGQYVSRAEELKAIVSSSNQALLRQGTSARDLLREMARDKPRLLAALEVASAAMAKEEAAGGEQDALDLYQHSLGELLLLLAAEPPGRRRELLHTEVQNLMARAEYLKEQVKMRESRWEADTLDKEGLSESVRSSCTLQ
In words: Inhibition of human recombinant ULK3 at 40 nM related to control ULK1.

The target in test [5] is RAC-beta serine/threonine-protein kinase (Homo sapiens) (UniProt P31751). In words: Inhibition of human recombinant AKT2 at 40 nM related to control ULK1. The method, boiled down: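 Radiometric activity assays in a panel of 327 human recombinant kinases, each run in duplicate at one inhibitor concentration. Activity remaining is expressed as percent of vehicle control, and percent inhibition is calculated as 100% minus percent activity remaining.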
Sequence of RAC-beta serine/threonine-protein kinase (Homo sapiens) (P31751 whole entry): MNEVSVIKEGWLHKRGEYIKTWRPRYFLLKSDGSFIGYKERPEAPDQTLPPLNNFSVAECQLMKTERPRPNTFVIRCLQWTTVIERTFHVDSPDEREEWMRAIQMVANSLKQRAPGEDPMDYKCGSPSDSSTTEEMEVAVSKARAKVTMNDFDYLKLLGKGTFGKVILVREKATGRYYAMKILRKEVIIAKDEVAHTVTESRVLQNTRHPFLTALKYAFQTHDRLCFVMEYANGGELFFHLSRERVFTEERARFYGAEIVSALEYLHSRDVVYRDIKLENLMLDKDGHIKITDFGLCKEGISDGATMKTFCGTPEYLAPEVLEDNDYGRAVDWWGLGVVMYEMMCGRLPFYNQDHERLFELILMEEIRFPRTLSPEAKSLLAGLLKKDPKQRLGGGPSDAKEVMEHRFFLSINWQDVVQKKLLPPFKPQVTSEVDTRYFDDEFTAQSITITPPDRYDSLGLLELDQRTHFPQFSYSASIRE

For test [6], the target named is Dual specificity mitogen-activated protein kinase kinase 1 (Homo sapiens) (UniProt Q02750). In words: Inhibition of human recombinant MAP2K1 at 40 nM related to control ULK1.
Sequence of Dual specificity mitogen-activated protein kinase kinase 1 (Homo sapiens) (Q02750 whole entry): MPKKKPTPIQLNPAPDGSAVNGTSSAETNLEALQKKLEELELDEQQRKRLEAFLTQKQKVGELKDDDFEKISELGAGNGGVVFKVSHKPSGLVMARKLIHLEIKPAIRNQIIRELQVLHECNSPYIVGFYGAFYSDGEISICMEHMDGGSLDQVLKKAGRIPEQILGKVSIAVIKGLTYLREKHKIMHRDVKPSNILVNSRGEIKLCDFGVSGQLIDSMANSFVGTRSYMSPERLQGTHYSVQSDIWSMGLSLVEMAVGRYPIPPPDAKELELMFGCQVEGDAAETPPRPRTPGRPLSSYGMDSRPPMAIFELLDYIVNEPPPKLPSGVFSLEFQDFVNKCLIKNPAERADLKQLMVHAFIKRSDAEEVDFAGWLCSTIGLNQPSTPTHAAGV
Test [7] addresses Homeodomain-interacting protein kinase 1 (Homo sapiens) (UniProt Q86Z02). In words: Inhibition of human recombinant HIPK1 at 40 nM related to control ULK1.
The target in test [8] is Protein kinase C delta type (Homo sapiens) (UniProt Q05655). Put plainly: Inhibition of human recombinant PKCd at 40 nM related to control ULK1.
Sequence of Protein kinase C delta type (Homo sapiens) (Q05655 whole entry, looked up): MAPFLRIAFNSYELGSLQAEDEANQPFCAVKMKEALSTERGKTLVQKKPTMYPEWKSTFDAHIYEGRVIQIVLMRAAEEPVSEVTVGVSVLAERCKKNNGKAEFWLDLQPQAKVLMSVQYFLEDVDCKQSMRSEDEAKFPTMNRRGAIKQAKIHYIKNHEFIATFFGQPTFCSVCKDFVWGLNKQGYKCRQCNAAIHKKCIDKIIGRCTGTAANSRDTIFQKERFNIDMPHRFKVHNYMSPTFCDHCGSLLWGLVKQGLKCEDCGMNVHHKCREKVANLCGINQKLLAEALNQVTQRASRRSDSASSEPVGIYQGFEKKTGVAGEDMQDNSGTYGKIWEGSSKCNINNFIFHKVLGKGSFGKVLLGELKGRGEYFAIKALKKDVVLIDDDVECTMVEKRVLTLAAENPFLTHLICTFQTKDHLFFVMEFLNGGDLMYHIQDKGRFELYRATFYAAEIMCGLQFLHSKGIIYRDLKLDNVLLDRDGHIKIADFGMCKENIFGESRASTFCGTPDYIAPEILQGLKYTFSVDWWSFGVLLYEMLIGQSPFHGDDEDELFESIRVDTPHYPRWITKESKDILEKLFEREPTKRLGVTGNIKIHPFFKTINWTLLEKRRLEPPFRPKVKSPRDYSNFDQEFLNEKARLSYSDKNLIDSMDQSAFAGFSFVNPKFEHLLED
The target in test [9] is T2, Dual specificity protein kinase TTK (Homo sapiens) (UniProt P33981).
T2 sequence (whole entry): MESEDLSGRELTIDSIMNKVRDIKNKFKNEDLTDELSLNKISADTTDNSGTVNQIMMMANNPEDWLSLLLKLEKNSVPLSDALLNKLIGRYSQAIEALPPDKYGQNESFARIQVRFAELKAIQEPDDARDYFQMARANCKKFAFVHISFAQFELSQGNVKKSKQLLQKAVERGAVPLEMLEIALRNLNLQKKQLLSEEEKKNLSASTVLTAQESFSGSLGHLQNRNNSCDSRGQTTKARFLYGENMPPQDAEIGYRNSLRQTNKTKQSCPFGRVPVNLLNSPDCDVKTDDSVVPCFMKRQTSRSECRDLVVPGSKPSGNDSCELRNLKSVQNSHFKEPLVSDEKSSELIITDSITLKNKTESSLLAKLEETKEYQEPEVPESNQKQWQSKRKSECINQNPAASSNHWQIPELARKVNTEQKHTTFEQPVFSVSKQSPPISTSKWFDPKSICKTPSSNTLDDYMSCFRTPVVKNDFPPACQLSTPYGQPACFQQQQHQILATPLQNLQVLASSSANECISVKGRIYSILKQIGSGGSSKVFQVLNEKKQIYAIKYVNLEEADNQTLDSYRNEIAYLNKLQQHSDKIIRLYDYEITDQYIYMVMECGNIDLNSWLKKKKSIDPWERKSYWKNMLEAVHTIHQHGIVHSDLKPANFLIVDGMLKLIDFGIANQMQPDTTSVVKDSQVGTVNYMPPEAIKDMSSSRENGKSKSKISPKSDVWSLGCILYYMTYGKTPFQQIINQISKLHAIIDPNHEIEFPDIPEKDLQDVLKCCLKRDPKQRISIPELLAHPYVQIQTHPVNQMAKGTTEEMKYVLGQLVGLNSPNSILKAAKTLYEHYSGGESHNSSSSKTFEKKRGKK
Put plainly: Inhibition of human recombinant TTK at 500 nM related to control ULK1.

For test [10], the target named is T3, Serine/threonine-protein kinase BRSK1 (Homo sapiens) (UniProt Q8TDC3).
T3 sequence (whole entry): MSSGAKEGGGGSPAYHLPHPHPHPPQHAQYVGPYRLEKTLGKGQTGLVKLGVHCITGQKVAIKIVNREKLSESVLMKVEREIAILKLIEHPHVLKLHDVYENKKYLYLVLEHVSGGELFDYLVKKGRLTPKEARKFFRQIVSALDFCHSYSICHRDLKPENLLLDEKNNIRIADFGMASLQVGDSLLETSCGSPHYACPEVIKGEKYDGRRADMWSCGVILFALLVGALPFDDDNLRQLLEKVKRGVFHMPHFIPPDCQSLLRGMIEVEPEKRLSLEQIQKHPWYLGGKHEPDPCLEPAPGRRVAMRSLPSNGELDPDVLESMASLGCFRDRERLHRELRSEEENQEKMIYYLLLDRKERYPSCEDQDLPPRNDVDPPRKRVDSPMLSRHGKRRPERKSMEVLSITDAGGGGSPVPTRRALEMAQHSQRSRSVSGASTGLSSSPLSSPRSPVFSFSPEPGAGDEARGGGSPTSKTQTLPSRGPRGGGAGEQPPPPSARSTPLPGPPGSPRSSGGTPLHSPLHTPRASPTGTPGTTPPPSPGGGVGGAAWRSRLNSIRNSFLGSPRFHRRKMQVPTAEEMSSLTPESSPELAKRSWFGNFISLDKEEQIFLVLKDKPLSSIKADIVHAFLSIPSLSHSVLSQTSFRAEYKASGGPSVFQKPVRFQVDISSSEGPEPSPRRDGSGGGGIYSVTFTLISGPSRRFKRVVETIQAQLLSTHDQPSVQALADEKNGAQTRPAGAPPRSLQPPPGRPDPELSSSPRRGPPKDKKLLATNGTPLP
Put plainly: Inhibition of human recombinant BRSK1 at 500 nM related to control ULK1. The method, boiled down: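 Recombinant human kinase panel (327 kinases) run as radiometric activity assays, each kinase in duplicate at one compound concentration. Activity remaining expressed relative to vehicle control; percent inhibition taken as 100% minus % activity remaining.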

Test [11] addresses SRSF protein kinase 1 (Homo sapiens) (UniProt Q96SB4). In words: Inhibition of human recombinant SRPK1 at 500 nM in presence of ATP by radiometric assay relative to control.
For test [12], the target named is Leukocyte tyrosine kinase receptor (Homo sapiens) (UniProt P29376). Put plainly: Inhibition of human recombinant LTK at 500 nM in presence of ATP by radiometric assay relative to control.

Sequence of SRSF protein kinase 1 (Homo sapiens) (Q96SB4 whole entry): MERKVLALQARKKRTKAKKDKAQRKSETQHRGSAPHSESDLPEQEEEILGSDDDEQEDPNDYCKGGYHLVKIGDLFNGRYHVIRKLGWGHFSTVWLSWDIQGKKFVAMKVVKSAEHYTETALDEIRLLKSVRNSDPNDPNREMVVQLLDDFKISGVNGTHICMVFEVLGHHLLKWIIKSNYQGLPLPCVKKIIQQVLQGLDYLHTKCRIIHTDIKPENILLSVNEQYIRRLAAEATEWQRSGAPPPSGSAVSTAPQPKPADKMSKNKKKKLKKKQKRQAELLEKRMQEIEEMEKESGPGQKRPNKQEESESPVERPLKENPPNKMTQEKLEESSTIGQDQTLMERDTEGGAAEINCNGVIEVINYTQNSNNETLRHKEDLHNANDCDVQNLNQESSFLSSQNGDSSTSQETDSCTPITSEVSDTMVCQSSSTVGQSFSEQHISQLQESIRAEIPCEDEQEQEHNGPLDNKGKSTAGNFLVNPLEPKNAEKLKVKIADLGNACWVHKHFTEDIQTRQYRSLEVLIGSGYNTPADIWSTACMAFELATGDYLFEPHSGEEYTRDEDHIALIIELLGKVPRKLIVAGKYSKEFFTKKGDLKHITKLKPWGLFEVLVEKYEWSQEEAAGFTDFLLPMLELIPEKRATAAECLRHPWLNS
Sequence of Tyrosine-protein kinase Fgr (Homo sapiens) (P09769 2-529 limits assumed): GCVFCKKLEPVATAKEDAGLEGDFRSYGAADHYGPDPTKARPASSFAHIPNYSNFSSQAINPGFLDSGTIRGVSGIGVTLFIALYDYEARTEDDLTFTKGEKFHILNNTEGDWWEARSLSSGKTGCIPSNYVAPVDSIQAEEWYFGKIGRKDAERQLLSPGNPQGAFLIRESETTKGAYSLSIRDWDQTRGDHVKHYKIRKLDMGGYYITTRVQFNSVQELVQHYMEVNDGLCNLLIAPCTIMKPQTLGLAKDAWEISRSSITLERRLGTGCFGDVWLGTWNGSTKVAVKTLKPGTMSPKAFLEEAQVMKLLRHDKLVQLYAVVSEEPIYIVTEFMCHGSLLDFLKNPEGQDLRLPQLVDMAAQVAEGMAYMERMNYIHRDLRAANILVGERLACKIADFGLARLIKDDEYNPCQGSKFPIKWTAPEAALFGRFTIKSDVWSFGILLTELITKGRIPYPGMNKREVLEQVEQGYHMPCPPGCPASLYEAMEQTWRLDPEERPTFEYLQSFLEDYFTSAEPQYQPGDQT
Sequence of Homeodomain-interacting protein kinase 1 (Homo sapiens) (Q86Z02 whole entry, looked up): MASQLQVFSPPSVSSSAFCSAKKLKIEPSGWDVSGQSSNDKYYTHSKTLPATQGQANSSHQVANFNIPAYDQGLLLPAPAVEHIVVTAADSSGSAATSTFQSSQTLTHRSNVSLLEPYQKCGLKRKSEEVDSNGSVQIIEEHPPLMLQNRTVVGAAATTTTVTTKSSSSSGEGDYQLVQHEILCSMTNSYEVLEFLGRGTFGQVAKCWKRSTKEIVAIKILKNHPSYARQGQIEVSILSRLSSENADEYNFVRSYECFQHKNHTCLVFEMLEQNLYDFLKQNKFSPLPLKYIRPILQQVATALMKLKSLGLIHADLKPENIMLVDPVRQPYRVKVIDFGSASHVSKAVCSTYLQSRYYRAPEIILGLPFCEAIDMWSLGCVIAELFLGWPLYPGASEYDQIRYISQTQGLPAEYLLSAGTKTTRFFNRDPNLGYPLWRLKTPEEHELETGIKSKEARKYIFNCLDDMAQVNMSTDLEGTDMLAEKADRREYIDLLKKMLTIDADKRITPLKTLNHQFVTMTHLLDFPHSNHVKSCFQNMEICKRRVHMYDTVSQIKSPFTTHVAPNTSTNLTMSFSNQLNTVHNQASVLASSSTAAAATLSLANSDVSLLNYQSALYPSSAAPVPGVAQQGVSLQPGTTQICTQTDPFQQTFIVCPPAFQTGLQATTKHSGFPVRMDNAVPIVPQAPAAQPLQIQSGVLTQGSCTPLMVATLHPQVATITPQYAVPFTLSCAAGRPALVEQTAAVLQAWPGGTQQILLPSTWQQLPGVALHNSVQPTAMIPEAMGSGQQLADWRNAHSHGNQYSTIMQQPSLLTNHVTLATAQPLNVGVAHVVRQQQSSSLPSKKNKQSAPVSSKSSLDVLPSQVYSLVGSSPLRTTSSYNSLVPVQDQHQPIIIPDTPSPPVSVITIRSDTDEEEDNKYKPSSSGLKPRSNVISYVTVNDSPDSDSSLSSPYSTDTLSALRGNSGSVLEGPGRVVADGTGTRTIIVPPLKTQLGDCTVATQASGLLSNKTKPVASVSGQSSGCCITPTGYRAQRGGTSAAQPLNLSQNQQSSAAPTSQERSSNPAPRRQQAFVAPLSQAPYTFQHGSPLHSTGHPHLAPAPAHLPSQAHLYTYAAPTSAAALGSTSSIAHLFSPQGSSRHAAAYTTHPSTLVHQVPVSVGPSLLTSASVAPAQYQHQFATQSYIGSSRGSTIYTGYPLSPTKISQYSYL

The inhibition is the percentage by which the read-out fell short of the control. For the molecule `CC(C)[C@H](NC(=O)c1cc(-c2cnn3cc(-c4ccc(OCCN5CCCCC5)cc4)cnc23)cs1)C(F)(F)F`, the results for the inhibition in test [1] and in test [3] were 4% and 74%, respectively. Also, in [2], the fold change (FC) came out at 0.49.

For `O=C(N[C@@H](C1CC1)C(F)(F)F)c1cc(-c2cnn3cc(-c4ccc(F)cc4)cnc23)cs1`, the fold change (FC) was found to be 0.07 in [4]; 0.14 in test [5]; 0 in test [6]; 0 in [7]; 0.04 in [8].

For `CNC(=O)c1ccccc1Oc1nc(Nc2cc(OC)c(OC)c(OC)c2)ncc1Br`, the fold change (FC) stood at 0.15 in test [9] and 0.03 in test [10]. Moreover, the inhibition stood at 10% in test [11] and 3% in test [12].

These data come from ChEMBL document CHEMBL5653631, “A Potent and Selective ULK1 Inhibitor Suppresses Autophagy and Sensitizes Cancer Cells to Nutrient Stress” (iScience, 2018).
